Data: ChEMBL document CHEMBL2040749, “Novel polycyclic 'cage'-1,2-diamines as potential anti-tuberculosis agents” (2012)

System: Mycobacterium tuberculosis
Experiment: Antitubercular activity against Mycobacterium tuberculosis H37Rv ATCC 25177after 21 days by BACTEC MGIT 960 method
Assay type: functional
Details: 504 h
Summary of the method: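 Compounds dissolved in 100% methanol (10 mg/mL stock), sonicated, filter-sterilised, diluted in sterile water; twofold serial dilutions, working range 8 to 0.125 µg/mL. Strains grown in Middlebrook 7H9 + OADC at 37 °C; inoculum adjusted to McFarland 1, diluted tenfold to 10^5 CFU/mL into MGIT tubes. Drug-free control received a 1:100 inoculum. MIC is the lowest dilution negative when the control turns positive. Triplicate.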

Q: Which MIC does the source give for `CC(C)=CCC/C(C)=C/CNC(=O)CN1[C@H]2C3C4CC5C6C4C2C6[C@@]1(O)C53` (mixture of isomers) here?
A: 1 µg/mL

Q: How did the MIC turn out when `CC(C)=CCC/C(C)=C/CNCCN[C@@H]1C2C3CC4C5C3CC2C5C41.Cl.Cl` (mixture of isomers) was run?
A: 1 µg/mL

Q: For `CC(C)=CCC/C(C)=C/CNCCN[C@]12O[C@H]3C4C5CC(C6C5C3C61)C42.Cl.Cl` (mixture of isomers), which MIC is on record?
A: 1 µg/mL

Q: `CC(C)=CCC/C(C)=C/CNCCNC1C2CC3CC(C2)CC1C3.Cl.Cl` (stereo not drawn) was tested. Which MIC did it give?
A: 0.5 µg/mL

Q: For `CC(C)=CCC/C(C)=C/CNCCN1[C@H]2C3C4CC5C6C4C2C6[C@@]1(O)C53.Cl.Cl` (mixture of isomers), which MIC is on record?
A: 1 µg/mL

Q: How did the MIC turn out when `CC(C)=CCC/C(C)=C/CNCCNC1C2C3CC4C5CC(C42)C1C53.Cl.Cl` (racemic) was run?
A: 0.5 µg/mL

Q: With `CC(C)=CCC/C(C)=C/CNCC(=O)N[C@]12O[C@H]3C4C5CC(C6C5C3C61)C42` (mixture of isomers) as the molecule, how does the MIC read?
A: 1 µg/mL

Q: With `CC(C)=CCC/C(C)=C/CNCCN[C@@H]1C2C3CC4C5C3C1C5[C@@H](O)C42.Cl.Cl` (mixture of isomers) as the molecule, how does the MIC read?
A: 0.5 µg/mL
